The source of these data is ChEMBL document CHEMBL5042484, “Design of SARS-CoV-2 PLpro Inhibitors for COVID-19 Antiviral Therapy Leveraging Binding Cooperativity” (J Med Chem, 2022).

The nature of series [1]: Binding affinity to […] sensor chip immobilized His-tagged SARS-CoV-2 PLpro assessed as equilibrium dissociation constant by surface plasmon resonance analysis. On the set-up: species or system Severe acute respiratory syndrome coronavirus 2.
Series [2] is described as follows: Inhibition of SARS-CoV-2 PLpro using Z-RLRGG-AMC as substrate preincubated for 10 mins followed by substrate addition measured for 15 mins by fluorescence plate reader assay. On the set-up: species or system Severe acute respiratory syndrome coronavirus 2.
For series [3], the system named is Severe acute respiratory syndrome coronavirus 2. Briefly: Inhibition of SARS-CoV-2 PLpro assessed as viral PLpro-mediated deubiquitination using Ub-AMC as substrate at 30 uM preincubated for 10 mins followed by substrate addition measured for 15 mins by fluorescence plate reader assay. The procedure, abridged:
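Run like the RLRGG-AMC PLpro assay (HEPES pH 7.5 buffer, 10 min preincubation, 15 min fluorescence read), but with 80 nM PLpro and 0.5 µM Ub-AMC as substrate.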

Series [4] relates to A549. Description: Cytotoxicity against human A549 cells overexpressing ACE2 receptor assessed as cell viability at 100 uM incubated for 48 hrs by Cell Titer-Glo luminescent assay. It is filed as toxicity, cell-based. Conditions: a549, 48 h. (In ATP-based viability assays light output follows the ATP content of the culture.)
Series [5] can be described thus: Drug concentration in C57BL/6J mouse plasma at 50 mg/kg, ip measured from 0.5 to 5 hrs by analytical analysis. The format is ADME, organism-based. Conditions: in vivo, time 0.5-5 hrs.
Series [6] has as its system A549. Description: Cytotoxicity against human A549 cells overexpressing ACE2 receptor assessed as cell viability at < 30 uM incubated for 48 hrs by Cell Titer-Glo luminescent assay. The format is toxicity, cell-based. Conditions: a549, 48 h.
In series [7] the test system is A549. Briefly: Cytotoxicity against human A549 cells overexpressing ACE2 receptor assessed as cell viability at <10 uM incubated for 48 hrs by Cell Titer-Glo luminescent assay. It is filed as toxicity, cell-based. Conditions: a549, 48 h.
For series [8], the system named is Severe acute respiratory syndrome coronavirus 2. Briefly: Inhibition of SARS-CoV-2 PLpro assessed as viral PLpro-mediated deISGylation using ISG-15-AMC as substrate at 30 uM preincubated for 10 mins followed by substrate addition measured for 15 mins by fluorescence plate reader assay. The procedure, abridged: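 Run like the RLRGG-AMC PLpro assay (HEPES pH 7.5 buffer, 10 min preincubation, 15 min fluorescence read), but with 4 nM PLpro and 0.5 µM ISG15-AMC as substrate.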

Series [9] relates to A549. Description: Cytotoxicity against human A549 cells overexpressing ACE2 receptor assessed as cell viability at <50 uM incubated for 48 hrs by Cell Titer-Glo luminescent assay. It is filed as toxicity, cell-based. Conditions: a549, 48 h.
A short description of series [10]: Inhibition of SARS-CoV-2 PLpro. On the set-up: species or system Severe acute respiratory syndrome coronavirus 2.

Activity calls are given as the source filed them. No cut-off for these calls is given here.

Take `CNC(=O)C[C@@H](NC(=O)c1cc(N(C)C2CNC2)ccc1C)c1cccc2ccccc12`: the dissociation constant (Kd) (commonly the free concentration of one partner at which half of the binding sites on the other are occupied at equilibrium, for simple one-to-one binding) in series [1] was above 1000 µM. The IC50 (commonly the concentration at which inhibition is half-maximal) in series [2] is given as “Not Active”.
For `Cc1ccc(NC2CNC2)cc1C(=O)N[C@H](C)c1cccc(-c2ccc(CN3CCCC3)s2)c1`, the inhibition result in [3] and in series [8] was “Active” in each case. Besides, the Activity result is “Toxic” in the series on A549 [4], “Non-Toxic” in the series with A549 [6] and “Non-Toxic” in the series on A549 [7]. Besides, in series [5], the concentration amounted to 12 µM.
Consider `Cc1ccc(NC2CNC2)cc1C(=O)N[C@H](C)c1cccc2ccccc12`, for which the inhibition result in series [3] and in series [8] was “Active” in each case.
Take `Cc1ccc(NC2CNC2)cc1C(=O)N[C@H](C)c1cccc(-c2ccc(CNC3CCCC3)s2)c1`: the Activity result is reported as “Non-Toxic” with A549 [9], “Toxic” with A549 [4] and “Non-Toxic” with A549 [6]. Further, the inhibition result in series [3] and in series [8] was “Active” in each case. The dissociation constant (Kd) in series [1] came to 0.235 µM.
On to `Cc1ccc(N)cc1C(=O)N[C@H](C)c1cccc2ccccc12`, for which the inhibition entry in series [3] and in series [8] was “Active” each time.
With `Cc1ccc(N)cc1C(=O)N[C@H](CCO)c1cccc2ccccc12`, in [2] (read-out: IC50), the half-maximal inhibitory concentration (IC50) came to 100 µM.
In [10], `COC(=O)/C=C/CNC(=O)CNC(=O)[C@H](CN)NC(=O)[C@H](CCc1nc2ccccc2s1)NC(C)=O` displayed an IC50 of 50 µM.
Turning to `Cc1ccc(NC2CNC2)cc1C(=O)N[C@H](C)c1cccc(-c2cccs2)c1` (single isomer, unassigned), the inhibition result in series [3] and in series [8] was “Active” each time.
For the compound `COC(=O)/C=C/CNC(=O)CNC(=O)[C@H](CN)NC(=O)[C@H](CCc1ccc(O)cc1)NC(C)=O`, in [10], the half-inhibitory concentration (IC50) is 50 µM.
